# 697 NFkB inh = inhibitors of the PMA/ionomycin-induced NF-kB reporter in 697 B cells | AID 435022 | hit rate 0.33% among 330,000 | inhibition, % at 4 µM | 697 B-cell NF-kB luciferase reporter, 16 h; in the data active means inhibition above about 35%
# hiPSC survival = hiPSC single-cell survival enhancement | ATPlite luminescence; 100% = ROCK inhibitor wells, 0% = DMSO | hit rate 0.044% among 360,000 | survival enhancement, % at 20 µM | AID 602274; in the data active means survival enhancement above about 18%;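 further: cells exposed to compounds for 16 hours before the ATP read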
# Gli-Sufu block = blocks Gli-Sufu signaling in a luciferase reporter. Sufu-KO-LIGHT fibroblasts, Gli luciferase reporter luminescence. hit rate 0.74% among 340,000. inhibition, % at 5 µM;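 active means inhibition above about 55%, limit read from the data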;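 further: 0% = DMSO-treated cells and 100% = wells with medium but no cells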
# Jurkat NFkB inh = inhibitors of the PMA/ionomycin-induced NF-kB reporter in Jurkat cells | PMA/ionomycin-induced NF-kB luciferase reporter, luminescence | inhibition, % at 4 µM | hit rate 0.53% among 330,000 | AID 435003; in the data active means inhibition above about 50%
# H9c2 TAG inh = triacylglycerol accumulation inhibition; hit rate 0.66% among 230,000; AID 651582; inhibition, % at 12.5 µM; H9c2 cells, Nile Red lipid (TAG) fluorescence; cells loaded with 200 µM oleic acid;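 active means pattern-corrected inhibition of lipid staining of at least 50% with the nuclear-stain viability signal not falling by more than 50%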;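 further: 0% = DMSO wells and 100% = triacsin C control wells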
# Lipid droplet = hepatic lipid droplet formation modulation | inhibition, % at 6.5 µM | AML12 mouse hepatocytes, oleate lipid droplets, BODIPY imaging | hit rate 0.4% among 240,000 | AID 1656;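 active means lipid droplet intensity inhibited by at least 50%, with more than 500 cells counted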
#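 Material – mouse AML12 hepatocyte cell line, fixed after treatment · Compound dosing – one dose, 6.5 µM compound · Times – compound with oleate, overnight · Measured by – Image-based BODIPY and DAPI two-channel analysis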
# Gli antag conf = confirmation of Gli-SUFU pathway antagonists | shares compounds with Gli-Sufu block | Sufu-KO-LIGHT cells, Gli luciferase reporter, luminescence | inhibition, % at 5 µM | hit rate 40% among 2,500 | AID 602428;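 active means mean inhibition at 5 µM reaching about 45%, limit read from the data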;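 further: plate controls were DMSO-treated cells for no effect and wells lacking cells for full effect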
# Gli cytotox = counter-screen for Gli-SUFU antagonists: cytotoxicity. shares compounds with Gli-Sufu block. Sufu-KO-LIGHT cells cytotoxicity, ATP luminescence. cytotoxicity, % at 5 µM. hit rate 32% among 2,500. AID 651994;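 active means mean cytotoxicity at 5 µM above about 25%, limit read from the data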;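 further: cells exposed to compound overnight for roughly 16 to 18 hours; plate controls were DMSO wells with cells for no effect and medium without cells for full effect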
# Wnt3a counter = counter-screen for Gli-SUFU antagonists: Wnt3a reporter inhibition | inhibition, % at 6.25 µM | Wnt-LIGHT cells, Wnt3a-driven luciferase reporter, luminescence | AID 651995 | shares compounds with Gli-Sufu block | hit rate 20% among 2,500;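 active means mean inhibition above about 25%, limit read from the data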
# Starred values were filed as active, the others as inactive; x = no result shown. This is a sample that favours compounds with a hit; in the whole collection about 1.8% have one here.
SMILES,697 NFkB inh,hiPSC survival,Gli-Sufu block,Jurkat NFkB inh,H9c2 TAG inh,Lipid droplet,Gli antag conf,Gli cytotox,Wnt3a counter
COc1ccc(C2CC(c3ccco3)n3ncnc3N2)cc1 (stereo not drawn),-15.9,-4.8,56.7*,0.5,-3.5,-63.3,10.0,14.8,-2.5
CCOC(=O)NC1CCc2cc(OC)c(OC)c(OC)c2-c2ccc(SC)c(=O)cc21 (stereo not drawn),x,-2.5,55.2*,x,34.8,x,56.3*,67.5*,26.1*
O=C(CSc1nc(=O)n2cc(Cl)ccc2n1)Nc1cccc2ccccc12,9.1,-0.4,90.8*,13.2,-16.0,x,16.7,9.3,4.5
O=c1ccc2ccc(O[C@@H]3O[C@H](CO)[C@@H](O)[C@H](O)[C@H]3O)c(O)c2o1,10.4,4.8,-1.6,8.2,x,x,x,x,x
COc1ccc(C2C(C#N)=C(N)Oc3cc(O)ccc32)cc1OC (stereo not drawn),-21.9,4.4,3.4,0.9,1.3,x,x,x,x
CCc1c(C)sc2nc(C(C)C)nc(SCC(=O)N3CCc4ccccc4C3)c12,-11.1,x,83.1*,-2.7,x,-66.7,85.4*,41.4*,13.0
C[C@H]1CN([C@@H](C)CO)C(=O)Cc2cc(NC(=O)CCC(F)(F)F)ccc2O[C@H]1CN(C)S(=O)(=O)c1ccc(F)cc1,11.7,1.8,-19.7,-7.5,x,x,x,x,x
Cc1nc2ccc(S(=O)(=O)NCC(=O)NCCN3CCCCCC3)cc2s1,13.6,3.4,83.0*,0.1,x,x,21.9,5.0,0.9
CC1CC(=O)Nc2ccccc2N1C(=O)CSc1ncnc2sccc12 (stereo not drawn),5.6,0.0,5.3,0.4,39.3,x,x,x,x
COc1ccc2ccccc2c1CN(C)Cc1ccccc1,2.5,-0.6,82.6*,-0.2,-18.4,-7.3,17.7,14.2,-7.2
Cc1cc(C)nc(SCC(=O)Nc2ccc(N3CCOCC3)c(Cl)c2)n1,-19.5,-2.2,53.3,23.9,-52.4,-49.6,45.1*,21.0,-24.0
COCCCNC(=O)C1=CCN(S(=O)(=O)c2ccc(C)cc2)CC1,16.8,0.0,-2.1,7.3,x,1.8,x,x,x
CC1=NN(C(N)=S)C(=O)C1N=Nc1ccc(O)cc1 (stereo not drawn),-20.3,0.2,57.4*,13.8,-9.1,-10.7,39.4,11.2,-62.9
c1ccc(OCc2nc3ccccc3s2)cc1,-169.4,2.5,-111.5,-148.2,-14.3,0.6,x,x,x
O=C(c1cccc(S(=O)(=O)N2CCCc3ccccc32)c1)N1CCN(c2ccccc2)CC1,13.0,6.9,52.2,-6.6,-6.6,x,19.2,9.6,-36.8
COc1ccc(OC)c(Nc2nc(N)c([N+](=O)[O-])c(N3CCOCC3)n2)c1,3.7,0.6,1.2,-0.6,x,-8.7,x,x,x
N#Cc1cc2nc(O)c(O)nc2cc1[N+](=O)[O-],-16.0,0.3,-12.5,2.5,-13.5,x,x,x,x
CCCC(C)C(=O)Nc1nc(C)c(-c2csc(Nc3ccc(Cl)cc3)n2)s1 (stereo not drawn),-43.2,-2.4,52.8,-7.2,-6.9,x,59.9*,18.2,5.4
Cc1cc(C(=O)COc2cccnc2[N+](=O)[O-])c(C)n1Cc1cccs1,13.1,0.0,70.9*,4.8,-15.7,-5.4,27.8,20.9,49.1*
O=C(Nc1cc(N2CCCCC2)ncn1)c1ccccc1,3.5,-3.2,71.5*,-10.0,x,3.2,76.9*,5.1,-72.5
CC(C)C[C@H](N)c1cn([C@@H](Cc2ccc(O)cc2)C(=O)N2CCNCC2)nn1,0.6,4.5,-4.0,-4.5,-20.4,14.9,x,x,x
Cc1cc(NC(=O)C2CCN(S(=O)(=O)Cc3ccccc3)CC2)ccc1-n1cnnn1,14.8,-1.8,59.9*,10.2,24.4,5.1,27.6,11.7,-36.1
O=C(NNC(=O)c1cc(Cl)ccc1[N+](=O)[O-])c1csc(N2CCOCC2)n1,22.8,0.2,0.1,-3.8,1.6,x,x,x,x
O=C1/C(=C/c2ccccn2)COc2ccccc21,0.0,0.9,-7.6,-15.2,-6.9,3.4,x,x,x
Cc1cc(C)c(Cn2cnc(-c3ccc([N+](=O)[O-])cc3)c2)c(C)c1,-6.0,-1.5,55.4*,-5.7,x,x,29.8,27.8*,-44.0
SMILES,697 NFkB inh,hiPSC survival,Gli-Sufu block,Jurkat NFkB inh,H9c2 TAG inh,Lipid droplet,Gli antag conf,Gli cytotox,Wnt3a counter
O=C(/C=C/c1ccc2c(c1)OCO2)NCCS(=O)(=O)N1CCN(c2ccccc2)CC1,x,-1.5,x,x,-2.5,x,x,x,x
O=C(OCc1cccc(Cl)c1)c1cc([N+](=O)[O-])ccc1N1CCOCC1,-18.3,-0.1,13.9,43.6,0.7,x,x,x,x
CCOC(=O)C1(C)CCCN(C(=O)c2ccc(F)cc2Cl)C1 (stereo not drawn),x,2.5,x,x,-16.0,x,x,x,x
O=C(Nc1cc(Sc2ccccn2)cc([N+](=O)[O-])c1)c1ccc([N+](=O)[O-])cc1,-8.8,-0.9,54.7,12.0,-4.4,x,23.9,26.5*,-51.1
CCOc1ccc(NC(=S)NNc2ccnc3cc(Cl)ccc23)cc1,4.2,1.6,55.7*,-12.4,36.4,-4.4,65.5*,20.8,-30.8
COc1ccc2c(c1)c(CC(=O)OCC(N)=O)c(C)n2C(=O)c1ccc(Cl)cc1,6.4,-0.7,64.5*,6.7,-1.4,-3.2,12.1,-3.3,-6.8
COc1ccc(/C(C)=N/NC(=O)c2nnn(-c3nonc3N)c2-c2cccs2)cc1OC,-2.0,0.0,-10.1,6.0,x,-39.7,x,x,x
Cc1ccc(S(=O)(=O)N2C[C@@H]3CCCC[C@@H]3[C@@H](C)[C@H]2c2cn(Cc3ccccc3)c3ncccc23)cc1,13.4,-2.3,78.5*,x,-2.3,x,85.8*,39.9*,32.6*
O=C(NC(Cc1c[nH]c2ccccc12)C(=O)O)c1cccs1 (stereo not drawn),2.6,1.9,-1.2,7.0,4.4,0.5,x,x,x
Cc1cc(C)cc(C(=O)N(NC(=O)Nc2ccc(Cl)cc2)C(C)(C)C)c1,18.0,-1.5,59.9*,4.7,28.6,x,21.8,9.7,-3.2
CCN(Cc1cnn(C)c1)C(=O)c1cc(COc2ccc(F)cc2F)on1,8.1,-0.4,-9.0,-6.3,1.2,-3.1,x,x,x
Cc1cc(C)c[n+](C(C)C(=O)c2ccc(-c3ccccc3)cc2)c1 (stereo not drawn),26.8,2.8,79.9*,33.8,x,-46.9,78.9*,23.5,-0.2
COc1ccccc1NC(=O)Nc1ccc(Cc2ccncc2)cc1,0.5,-0.5,50.3,-1.5,9.3,-1.1,14.9,6.9,-37.9

# Screens from PubChem BioAssay.
